The subject of experiment [1] is Pseudomonas aeruginosa. Description: Antibacterial activity against Pseudomonas aeruginosa IFO 3448 after 24 hrs by two fold dilution method. It is filed as functional.
In experiment [2] the test system is Pseudomonas aeruginosa. Description: Antibacterial activity against Pseudomonas aeruginosa IFO 3448 assessed as growth inhibition at 100 ug/disc after 24 hrs by agar disc-diffusion method. It is filed as functional. The method in brief:
(§1)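 Agar disc-diffusion on Mueller-Hinton agar. Sterile 8 mm filter-paper discs carrying 100 µg of agent were laid on the seeded agar. Plates were incubated at 37 °C, and growth-inhibition zone diameters were read after 24 h for bacteria.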

Experiment [3] has as its system Micrococcus luteus. Description: Antibacterial activity against Micrococcus luteus IFO 3232 after 24 hrs by two fold dilution method. It is filed as functional.
Experiment [4] has as its system Micrococcus luteus. The experiment is described as follows: Antibacterial activity against Micrococcus luteus IFO 3232 assessed as growth inhibition at 100 ug/disc after 24 hrs by agar disc-diffusion method. The class given is functional. Summed up:
as §1

The subject of experiment [5] is Bacillus subtilis. Description: Antibacterial activity against Bacillus subtilis IFO 3007 after 24 hrs by two fold dilution method. It is filed as functional.
Experiment [6] has as its system Bacillus subtilis. The experiment is described as follows: Antibacterial activity against Bacillus subtilis IFO 3007 assessed as growth inhibition at 100 ug/disc after 24 hrs by agar disc-diffusion method. It is filed as functional. Summed up:
as §1

The test system of experiment [7] is Staphylococcus aureus. The experiment is described as follows: Antibacterial activity against Staphylococcus aureus IFO 3060 after 24 hrs by two fold dilution method. The class given is functional.
Experiment [8] deals with Staphylococcus aureus. Description: Antibacterial activity against Staphylococcus aureus IFO 3060 assessed as growth inhibition at 100 ug/disc after 24 hrs by agar disc-diffusion method. It is filed as functional. The method in brief: as §1
For experiment [9], the system named is Escherichia coli. The experiment is described as follows: microbe, parasite or virus in culture. The note with it: IFO 3301, 24 h, read-out: DIZ.
In experiment [10] the test system is Candida albicans. The experiment is described as follows: Antifungal activity against Candida albicans IFO 0583 after 24 hrs by two fold dilution method. The class given is functional. The conditions noted are these: IFO 0583, 24 h.
The test system of experiment [11] is Candida albicans. The experiment is described as follows: Antifungal activity against Candida albicans IFO 0583 assessed as growth inhibition at 100 ug/disc after 48 hrs by agar disc-diffusion method. The conditions noted are these: IFO 0583, 48 h, read-out: DIZ. The class given is functional.
The test system of experiment [12] is Escherichia coli. The conditions noted are these: IFO 3301, 100 ug/disc.

Experimental findings from ChEMBL document CHEMBL2424616, “Synthesis and antimicrobial activity of novel 5-(1-adamantyl)-2-aminomethyl-4-substituted-1,2,4-triazoline-3-thiones” (2013) are described below.

≈ marks a conversion by molar mass, not a printed value.

As to `CC1(C)S[C@@H]2[C@H](NC(=O)[C@H](N)c3ccccc3)C(=O)N2[C@H]1C(=O)O` [AMPICILLIN], the MIC was 2 µg/mL (≈ 5.72 µM) against Pseudomonas aeruginosa [1] (IFO 3448, 24 h); 2 µg/mL (≈ 5.72 µM) against Micrococcus luteus [3] (IFO 3232, 24 h); 0.5 µg/mL (≈ 1.43 µM) in the experiment on Bacillus subtilis [5] (IFO 3007, 24 h); 2 µg/mL (≈ 5.72 µM) in the experiment with Staphylococcus aureus [7] (IFO 3060, 24 h). The zone of inhibition at 100 µg/disc in the experiment with Pseudomonas aeruginosa [2] (IFO 3448, 24 h, read-out: DIZ) was found to be 16 mm; in the experiment on Micrococcus luteus [4] (IFO 3232, 24 h, read-out: DIZ), 19 mm; in the experiment on Bacillus subtilis [6] (IFO 3007, 24 h, read-out: DIZ) it was 21 mm; in the experiment with Staphylococcus aureus [8] (IFO 3060, 24 h, read-out: DIZ), 23 mm; in the experiment with Escherichia coli [9], 17 mm.
In the experiment on Candida albicans [10], `Clc1ccccc1C(c1ccccc1)(c1ccccc1)n1ccnc1` [CLOTRIMAZOLE] had an MIC of 2 µg/mL (≈ 5.8 µM). In addition, in the experiment on Candida albicans [11], the zone of inhibition at 100 µg/disc came out at 21 mm.
With GENTAMICIN, the MIC came out at 1 µg/mL in the experiment with Pseudomonas aeruginosa [1], 2 µg/mL in the experiment on Micrococcus luteus [3], 2 µg/mL against Bacillus subtilis [5] and 2 µg/mL with Staphylococcus aureus [7]. In addition, the inhibition zone (IZ) was 19 mm with Pseudomonas aeruginosa [2], 18 mm with Micrococcus luteus [4], 25 mm with Bacillus subtilis [6] and 26 mm with Staphylococcus aureus [8]. Also, the IZ with Escherichia coli [12] is 20 mm.
